Active and inactive are the calls of the source. No cut-off for these calls is given here.
Tests used:
[1] = test system: Caco-2; experiment: Antiproliferative activity against human Caco2 cells after 48 hrs by MTT assay; type: functional, cell-based; settings: Caco-2, 48 h
[2] = test system: MCF7; experiment: Induction of apoptosis in human MCF7 cells assessed as upregulation of Bak mRNA levels at 1 uM after 24 hrs by RT-qPCR analysis; type: functional, cell-based
[3] = biological target: T1, Vitamin D3 receptor (Homo sapiens) (UniProt P11473); experiment: Transactivation of human GAL4-fused VRD expressed in HEK293 cells co-transfected with human RXRalpha/VDRE after 24 hrs by dual luciferase reporter gene assay; type: cell-based
T1 sequence (whole entry): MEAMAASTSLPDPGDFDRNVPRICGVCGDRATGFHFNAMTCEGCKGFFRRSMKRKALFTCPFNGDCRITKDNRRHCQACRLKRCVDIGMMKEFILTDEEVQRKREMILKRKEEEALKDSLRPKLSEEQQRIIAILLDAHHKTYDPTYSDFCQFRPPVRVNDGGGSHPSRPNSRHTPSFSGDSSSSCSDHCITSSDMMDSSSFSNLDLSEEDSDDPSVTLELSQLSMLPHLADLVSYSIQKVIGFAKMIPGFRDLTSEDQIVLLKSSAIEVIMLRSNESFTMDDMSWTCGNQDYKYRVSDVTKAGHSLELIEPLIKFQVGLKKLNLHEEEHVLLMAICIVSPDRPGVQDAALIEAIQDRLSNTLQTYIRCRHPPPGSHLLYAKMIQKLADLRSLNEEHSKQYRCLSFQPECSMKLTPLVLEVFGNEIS

[4] = test system: PC-3; experiment: Antiproliferative activity against human PC3 cells after 48 hrs by MTT assay; type: functional, cell-based; settings: PC-3, 48 h
[5] = test system: MCF7; experiment: Induction of apoptosis in human MCF7 cells assessed as late apoptotic cells at 1 uM after 24 hrs by Annexin V-FITC/propidium iodide-staining based flow cytometry (reference value: 0.062%); type: functional
[6] = test system: MCF7; experiment: Induction of cell cycle arrest in human MCF7 cells assessed as accumulation at S phase at 1 uM after 24 hrs by propidium iodide-staining based flow cytometry (reference value: 31.55%); type: functional
[7] = test system: MCF7; experiment: Induction of cell cycle arrest in human MCF7 cells assessed as upregulation of p21 expression at 1 uM after 24 hrs by Western blot analysis; type: functional, cell-based
Summary of the method: (§1)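 p21 and p27 protein levels were measured by Western blot in MCF7 cells treated at 1 µM for 24 h.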

[8] = MRT in Sprague-Dawley rat at 20 mg/kg, po by HPLC analysis; type: ADME, organism-based; settings: in vivo
Summary of the method: (§2)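 Male Sprague-Dawley rats (180−220 g), 4 per group, dosed at 5 mg/kg i.v., 20 mg/kg i.p. or 20 mg/kg p.o. Parameters given as mean ± SD (n = 4).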

[9] = Drug uptake in human MCF7 cells at 1 uM after 10 mins by HPLC analysis; type: ADME, cell-based; settings: mcf7, 10 min
Summary of the method: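 MCF7 cells were given 1 µM compound in medium with 10% FBS for 10 or 30 min. Cells and medium were extracted separately with chloroform/methanol (3:1, v/v) and analysed by HPLC. Mean ± SEM, n = 3.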

[10] = test system: MCF7; experiment: Induction of cell cycle arrest in human MCF7 cells assessed as accumulation at G2/M phase at 1 uM after 24 hrs by propidium iodide-staining based flow cytometry (reference value: 12.41%); type: functional
[11] = test system: Mus musculus; experiment: Toxicity in BALB/c nude mouse xenografted with human MCF7 cells assessed increase in serum calcium levels at 10 mg/kg, ip administered every other day relative to control; type: organism-based; settings: in vivo
Summary of the method: (§3)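 MCF7 cells transplanted orthotopically into the breast of athymic nude mice. Dosing at 10 mg/kg i.p. in vehicle of polyoxyethylated castor oil/ethanol/saline 1:1:18, with vehicle and saline control groups. Body weight, tumor volume and serum calcium followed.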

[12] = MRT in Sprague-Dawley rat at 5 mg/kg, iv by HPLC analysis; type: ADME, organism-based; settings: in vivo; summary of the method: as §2
[13] = test system: MCF7; experiment: Antiproliferative activity against human MCF7 cells after 48 hrs by MTT assay; type: functional, cell-based; settings: MCF7, 48 h
[14] = test system: MCF7; experiment: Induction of cell cycle arrest in human MCF7 cells assessed as upregulation of p27 mRNA levels at 1 uM after 24 hrs by RT-qPCR analysis; type: functional, cell-based
Summary of the method: (§4)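 p21 and p27 mRNA levels were measured by real-time quantitative PCR in MCF7 cells treated at 1 µM for 24 h.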

[15] = AUC in Sprague-Dawley rat at 20 mg/kg, ip measured up to 48 hrs post administration by HPLC analysis; type: ADME, organism-based; design: time < 48 hr, dose 20 mg/kg, route intraperitoneal; settings: in vivo; summary of the method: as §2
[16] = Clearance in Sprague-Dawley rat at 20 mg/kg, ip by HPLC analysis; type: ADME, organism-based; settings: in vivo; summary of the method: as §2
[17] = test system: HepG2; experiment: Induction of cell cycle arrest in human HepG2 cells at 1 uM after 24 hrs by propidium iodide-staining based flow cytometry; type: functional
[18] = Half life in Sprague-Dawley rat at 20 mg/kg, po by HPLC analysis; type: ADME, organism-based; settings: in vivo; summary of the method: as §2
[19] = Clearance in Sprague-Dawley rat at 20 mg/kg, po by HPLC analysis; type: ADME, organism-based; settings: in vivo; summary of the method: as §2
[20] = Bioavailability in Sprague-Dawley rat at 20 mg/kg, ip measured up to 48 hrs after administration by HPLC analysis; type: ADME, organism-based; settings: in vivo; summary of the method: as §2
[21] = test system: MCF7; experiment: Induction of cell cycle arrest in human MCF7 cells assessed as upregulation of p21 mRNA levels at 1 uM after 24 hrs by RT-qPCR analysis; type: functional, cell-based; summary of the method: as §4
[22] = AUC in Sprague-Dawley rat at 5 mg/kg, iv measured up to 48 hrs post administration by HPLC analysis; type: ADME, organism-based; design: dose 5 mg/kg, time < 48 hr, route intravenous; settings: in vivo; summary of the method: as §2
[23] = test system: MCF7; experiment: Induction of cell cycle arrest in human MCF7 cells assessed as upregulation of p27 expression at 1 uM after 24 hrs by Western blot analysis; type: functional, cell-based; summary of the method: as §1
[24] = test system: Mus musculus; experiment: Toxicity in BALB/c nude mouse xenografted with human MCF7 cells assessed as change in body weight at 10 mg/kg, ip administered every other day relative to control; type: organism-based; settings: in vivo; summary of the method: as §3
[25] = test system: Mus musculus; experiment: Hypercalcemic effect in ICR mouse at 0.5 to 5 mg/kg/day, ip administered for 7 days measured on day 8 post-dose by MTB-based assay relative to control; type: ADME, organism-based; settings: in vivo, 168 h
Summary of the method: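 Mice were dosed i.p. over a 7-day period and serum calcium was then measured. Each dose level was compared with a vehicle-treated control group (saline cited as the comparator). Data are mean ± SEM, n = 6 per group. Significance versus vehicle was reported at p < 0.05, 0.01 and 0.001.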

[26] = Half life in Sprague-Dawley rat at 5 mg/kg, iv by HPLC analysis; type: ADME, organism-based; settings: in vivo; summary of the method: as §2
[27] = Half life in Sprague-Dawley rat at 20 mg/kg, ip by HPLC analysis; type: ADME, organism-based; settings: in vivo; summary of the method: as §2
[28] = test system: MCF7; experiment: Induction of apoptosis in human MCF7 cells assessed as necrotic cells at 1 uM after 24 hrs by Annexin V-FITC/propidium iodide-staining based flow cytometry (reference value: 0.031%); type: functional
[29] = test system: MCF7; experiment: Induction of cell cycle arrest in human MCF7 cells assessed as accumulation at G0/G1 phase at 1 uM after 24 hrs by propidium iodide-staining based flow cytometry (reference value: 56.03%); type: functional
[30] = test system: MCF7; experiment: Induction of apoptosis in human MCF7 cells assessed as early apoptotic cells at 1 uM after 24 hrs by Annexin V-FITC/propidium iodide-staining based flow cytometry (reference value: 1.74%); type: functional
[31] = biological target: T2, Vitamin D3 receptor (Homo sapiens, UniProt P11473); experiment: Displacement of fluormone VDR red from human full length VDR after 4 hrs by fluorescence polarization assay
T2 sequence (P11473 whole entry): T1 sequence (whole entry)

Compound	IC50 [1] [nM]	Activity [2]	Activity [3]	IC50 [4] [nM]	Activity [5] [%]	Activity [6] [%]	Activity [7]	MRT [8] [h]	Drug uptake [9]	Activity [10] [%]	Activity [11]	MRT [12] [h]	IC50 [13] [nM]	Activity [14]	AUC at 48 h [15] [ng·h/mL]	CL/F [16] [mL/min]	Activity [17]	half-life [18] [min]	CL/F [19] [mL/min]	bioavailability [20] [%]	also measured
CCN(CC)CCCNC(=O)c1ccc(C(CC)(CC)c2ccc(OCCC(O)(CC)CC)c(C)c2)n1CC	17	Active	Dose-dependent effect	40	4.49	25.13	Active	11	Active	4.72	Non-Toxic	3.85	57	Active	30500	11.3	Active	409	15.5	30.2	Activity [21]: Active; AUC at 48 h [22]: 25200 ng·h/mL; Activity [23]: Active; Activity [24]: Non-Toxic; Activity [25]: Non-Toxic; half-life [26]: 178 min; half-life [27]: 373 min; Activity [28]: 0.23%; Activity [29]: 70.15%; Activity [30]: 9.59%; IC50 [31]: 296 nM
CCn1c(C(=O)NCCCN2CCOCC2)ccc1C(CC)(CC)c1ccc(OCCC(O)(CC)CC)c(C)c1	2720	Active	Dose-dependent effect	1570	2.83	22.62	Active	15.9	37.9%	6.96	Non-Toxic	7.55	260	Active	25900	13	Active	679	21.8	62.5	Activity [21]: Active; AUC at 48 h [22]: 10400 ng·h/mL; Activity [23]: Active; Activity [24]: Non-Toxic; Activity [25]: Non-Toxic; half-life [26]: 285 min; half-life [27]: 704 min; Activity [28]: 0.2%; Activity [29]: 70.41%; Activity [30]: 9.72%; IC50 [31]: 406 nM
